According to ChEMBL document CHEMBL5705905, “Pharmacological targeting of kinases MST1 and MST2 augments tissue repair and regeneration” (Sci Transl Med, 2016):
Activity calls are given as the source filed them. The calls are words filed in the database; no cut-off is given here.

Assays:
[1] = molecular target: Ephrin type-A receptor 5 (Homo sapiens) (UniProt P54756); assay: Inhibition of EPHA5 (unknown origin) assessed as remaining activity at 1 uM by Kinome scan method relative to control
[2] = molecular target: Serine/threonine-protein kinase ULK2 (Homo sapiens, UniProt Q8IYT8); assay: Inhibition of ULK2 (unknown origin) in presence of ATP by enzymatic assay
[3] = molecular target: Interleukin-1 receptor-associated kinase 1 (Homo sapiens) (UniProt P51617); assay: Inhibition of IRAK1 (unknown origin) assessed as remaining activity at 1 uM by Kinome scan method relative to control
[4] = molecular target: Cyclin-dependent kinase 7 (Homo sapiens) (UniProt P50613); assay: Inhibition of CDK7 (unknown origin) assessed as remaining activity at 1 uM by Kinome scan method relative to control
Summary of the method: (§1)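 Active-site-dependent competition-binding profiling (KINOMEscan) at 1 μM against a 468-kinase panel; compound supplied from a 10 mM DMSO stock. Read-out is ctrl% = (test signal − positive control signal)/(negative control signal − positive control signal) × 100. DMSO is the negative control (100%) and a control compound the positive control (0%). Lower ctrl% means tighter binding.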

[5] = molecular target: Phosphatidylinositol 5-phosphate 4-kinase type-2 gamma (Homo sapiens) (UniProt Q8TBX8); assay: Inhibition of PIP5K2C (unknown origin) assessed as remaining activity at 1 uM by Kinome scan method relative to control
[6] = molecular target: Mitogen-activated protein kinase kinase kinase 5 (Homo sapiens) (UniProt Q99683); assay: Inhibition of ASK1 (unknown origin) assessed as remaining activity at 1 uM by Kinome scan method relative to control
Summary of the method: (§2)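 Active-site-dependent competition-binding (KINOMEscan) panel of 468 kinases, test compound at 1 μM (from a 10 mM DMSO stock). Read-out is ctrl% = (test signal − positive control signal)/(negative control signal − positive control signal) × 100. DMSO is the negative control (100%) and a control compound is the positive control (0%). Lower ctrl% means tighter binding.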

[7] = tested on: Epidermal growth factor receptor (Homo sapiens), P00533 [T790M]; assay: Inhibition of EGFR T790M mutant (unknown origin) assessed as remaining activity at 1 uM by Kinome scan method relative to control
[8] = molecular target: Mitogen-activated protein kinase kinase kinase 7 (Homo sapiens) (UniProt O43318); assay: Inhibition of TAK1 (unknown origin) assessed as remaining activity at 1 uM by Kinome scan method relative to control
[9] = molecular target: Protein kinase C iota type (Homo sapiens) (UniProt P41743); assay: Inhibition of PRKCI (unknown origin) assessed as remaining activity at 1 uM by Kinome scan method relative to control
[10] = tested on: Receptor-type tyrosine-protein kinase FLT3 (Homo sapiens), P36888 [R834Q]; assay: Inhibition of FLT3 R834Q mutant (unknown origin) assessed as remaining activity at 1 uM by Kinome scan method relative to control
[11] = Inhibition of recombinant His-tagged full-length MST1 D109A mutant (unknown origin) expressing in Escherichia coli assessed as MOB1 phosphorylation level incubated for 15 min by immunoblot analysis; parameters: species or system Homo sapiens
[12] = molecular target: Serine/threonine-protein kinase MRCK gamma (Homo sapiens) (UniProt Q6DT37); assay: Inhibition of DMPK2 (unknown origin) assessed as remaining activity at 1 uM by Kinome scan method relative to control
[13] = molecular target: Focal adhesion kinase 1 (Homo sapiens) (UniProt Q05397); assay: Inhibition of FAK (unknown origin) assessed as remaining activity at 1 uM by Kinome scan method relative to control
[14] = molecular target: Cyclin-dependent kinase 2 homolog (Plasmodium falciparum (isolate K1 / Thailand)) (UniProt Q07785); assay: Inhibition of Plasmodium falciparum PK5 assessed as remaining activity at 1 uM by Kinome scan method relative to control
[15] = molecular target: Mitogen-activated protein kinase 4 (Homo sapiens) (UniProt P31152); assay: Inhibition of ERK4 (unknown origin) assessed as remaining activity at 1 uM by Kinome scan method relative to control
[16] = Oral bioavailability in male Sprague-Dawley rat at 10 mg/kg measured for 24 hrs by LC-MS/MS analysis; assay type: ADME, organism-based; settings: in vivo
[17] = tested on: Mus musculus; assay: In vivo inhibition of MST1/2 in mouse assessed as block in MOB1 phosphorylation level at 1 mg/kg, ip administration by immunoblot analysis; assay type: functional, organism-based
Summary of the method: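 Wild-type mice received escalating intraperitoneal doses, and livers were collected 3 h later. Liver lysates were immunoblotted for p-MOB1 and quantified relative to controls. Means ± SD, n = 3, Student's t test.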

[18] = molecular target: Ribosomal protein S6 kinase alpha-2 (Homo sapiens) (UniProt Q15349); assay: Inhibition of C-terminal kinase domain RSK3 (unknown origin) assessed as remaining activity at 1 uM by Kinome scan method relative to control; summary of the method: as §2
[19] = tested on: Mus musculus; assay: In vivo inhibition of MST1/2 in wild-type Mst1fl/fl Mst2fl/fl mouse assessed as high in CTGF mRNA level at 1 mg/kg, ip administrated daily for 7 days by RT-PCR analysis; assay type: functional, organism-based; settings: Liver, time 7.0 day
[20] = tested on: Phosphatidylinositol 4,5-bisphosphate 3-kinase catalytic subunit alpha isoform (Homo sapiens), P42336 [E542K]; assay: Inhibition of PIK3CA E542K mutant (unknown origin) assessed as remaining activity at 1 uM by Kinome scan method relative to control
[21] = molecular target: Cyclin-dependent kinase-like 2 (Homo sapiens) (UniProt Q92772); assay: Inhibition of CDKL2 (unknown origin) assessed as remaining activity at 1 uM by Kinome scan method relative to control; summary of the method: as §1
[22] = molecular target: Dual specificity tyrosine-phosphorylation-regulated kinase 1A (Homo sapiens) (UniProt Q13627); assay: Inhibition of DYRK1A (unknown origin) assessed as remaining activity at 1 uM by Kinome scan method relative to control
[23] = molecular target: Serine/threonine-protein kinase DCLK3 (Homo sapiens) (UniProt Q9C098); assay: Inhibition of DCAMKL3 (unknown origin) assessed as remaining activity at 1 uM by Kinome scan method relative to control
[24] = molecular target: Serine/threonine-protein kinase PknB (Mycobacterium tuberculosis) (UniProt P9WI81); assay: Inhibition of Mycobacterium tuberculosis PknB assessed as remaining activity at 1 uM by Kinome scan method relative to control
Summary of the method: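 KINOMEscan active-site competition binding assay at 1 μM against 468 kinases. Ctrl% = (test − positive control)/(negative control DMSO − positive control) × 100; lower values mean tighter binding.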

[25] = molecular target: Tyrosine-protein kinase Yes (Homo sapiens) (UniProt P07947); assay: Inhibition of YES (unknown origin) assessed as remaining activity at 1 uM by Kinome scan method relative to control
[26] = molecular target: Serine/threonine-protein kinase ICK (Homo sapiens) (UniProt Q9UPZ9); assay: Inhibition of ICK (unknown origin) assessed as remaining activity at 1 uM by Kinome scan method relative to control
[27] = molecular target: Ribosomal protein S6 kinase alpha-5 (Homo sapiens) (UniProt O75582); assay: Inhibition of C-terminal kinase domain RPS6KA5 (unknown origin) assessed as remaining activity at 1 uM by Kinome scan method relative to control; summary of the method: as §2
[28] = molecular target: Casein kinase I isoform epsilon (Homo sapiens) (UniProt P49674); assay: Inhibition of CSNK1E (unknown origin) assessed as remaining activity at 1 uM by Kinome scan method relative to control; summary of the method: as §1

Sequence of Phosphatidylinositol 4,5-bisphosphate 3-kinase catalytic subunit alpha isoform (Homo sapiens), P42336 [E542K] (P42336 whole entry E542K, canonical isoform): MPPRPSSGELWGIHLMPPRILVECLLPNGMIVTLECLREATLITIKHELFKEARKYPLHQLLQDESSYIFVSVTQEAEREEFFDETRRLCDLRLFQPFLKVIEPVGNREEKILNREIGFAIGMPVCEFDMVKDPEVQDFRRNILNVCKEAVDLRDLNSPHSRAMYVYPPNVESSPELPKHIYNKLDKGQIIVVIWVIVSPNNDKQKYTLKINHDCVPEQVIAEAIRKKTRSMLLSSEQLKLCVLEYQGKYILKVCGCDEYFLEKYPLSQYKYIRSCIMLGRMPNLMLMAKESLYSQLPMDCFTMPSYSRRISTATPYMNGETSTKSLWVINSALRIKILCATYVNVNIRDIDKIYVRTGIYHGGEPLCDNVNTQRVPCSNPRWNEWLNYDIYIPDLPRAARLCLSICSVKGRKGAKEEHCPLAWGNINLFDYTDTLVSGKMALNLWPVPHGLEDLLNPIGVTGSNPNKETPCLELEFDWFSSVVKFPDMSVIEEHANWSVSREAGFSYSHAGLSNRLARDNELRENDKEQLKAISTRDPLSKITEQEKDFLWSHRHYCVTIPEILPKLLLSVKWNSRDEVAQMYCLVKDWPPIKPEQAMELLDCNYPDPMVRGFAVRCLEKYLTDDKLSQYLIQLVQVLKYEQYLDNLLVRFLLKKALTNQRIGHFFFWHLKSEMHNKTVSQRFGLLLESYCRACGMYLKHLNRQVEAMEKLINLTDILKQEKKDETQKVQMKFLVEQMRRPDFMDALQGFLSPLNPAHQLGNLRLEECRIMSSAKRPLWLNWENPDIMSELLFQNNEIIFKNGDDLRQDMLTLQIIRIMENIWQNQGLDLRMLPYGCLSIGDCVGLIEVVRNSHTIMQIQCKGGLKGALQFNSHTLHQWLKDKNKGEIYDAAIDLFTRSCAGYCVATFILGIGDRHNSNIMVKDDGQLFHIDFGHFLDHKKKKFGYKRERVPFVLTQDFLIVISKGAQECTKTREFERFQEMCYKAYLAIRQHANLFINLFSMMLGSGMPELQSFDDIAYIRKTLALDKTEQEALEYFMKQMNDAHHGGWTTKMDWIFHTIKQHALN
Sequence of Serine/threonine-protein kinase DCLK3 (Homo sapiens) (Q9C098 whole entry): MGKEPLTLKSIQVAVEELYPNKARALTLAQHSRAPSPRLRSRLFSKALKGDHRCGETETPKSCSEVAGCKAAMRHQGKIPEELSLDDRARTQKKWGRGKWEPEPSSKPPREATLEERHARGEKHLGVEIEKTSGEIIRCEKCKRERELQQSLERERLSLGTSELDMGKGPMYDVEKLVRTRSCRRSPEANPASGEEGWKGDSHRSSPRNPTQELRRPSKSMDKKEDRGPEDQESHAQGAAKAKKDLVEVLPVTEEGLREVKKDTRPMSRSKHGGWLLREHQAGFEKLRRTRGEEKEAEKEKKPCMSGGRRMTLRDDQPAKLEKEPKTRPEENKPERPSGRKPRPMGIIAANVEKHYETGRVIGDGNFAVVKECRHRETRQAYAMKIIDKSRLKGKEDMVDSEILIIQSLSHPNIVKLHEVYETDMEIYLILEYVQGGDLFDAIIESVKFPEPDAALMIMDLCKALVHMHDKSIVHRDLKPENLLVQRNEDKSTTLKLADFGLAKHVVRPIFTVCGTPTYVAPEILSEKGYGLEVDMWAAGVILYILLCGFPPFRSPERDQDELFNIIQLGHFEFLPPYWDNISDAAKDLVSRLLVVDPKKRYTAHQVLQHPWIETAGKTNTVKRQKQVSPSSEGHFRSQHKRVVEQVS
Sequence of Ribosomal protein S6 kinase alpha-5 (Homo sapiens) (O75582 whole entry, looked up, the tested form may be a part, canonical isoform): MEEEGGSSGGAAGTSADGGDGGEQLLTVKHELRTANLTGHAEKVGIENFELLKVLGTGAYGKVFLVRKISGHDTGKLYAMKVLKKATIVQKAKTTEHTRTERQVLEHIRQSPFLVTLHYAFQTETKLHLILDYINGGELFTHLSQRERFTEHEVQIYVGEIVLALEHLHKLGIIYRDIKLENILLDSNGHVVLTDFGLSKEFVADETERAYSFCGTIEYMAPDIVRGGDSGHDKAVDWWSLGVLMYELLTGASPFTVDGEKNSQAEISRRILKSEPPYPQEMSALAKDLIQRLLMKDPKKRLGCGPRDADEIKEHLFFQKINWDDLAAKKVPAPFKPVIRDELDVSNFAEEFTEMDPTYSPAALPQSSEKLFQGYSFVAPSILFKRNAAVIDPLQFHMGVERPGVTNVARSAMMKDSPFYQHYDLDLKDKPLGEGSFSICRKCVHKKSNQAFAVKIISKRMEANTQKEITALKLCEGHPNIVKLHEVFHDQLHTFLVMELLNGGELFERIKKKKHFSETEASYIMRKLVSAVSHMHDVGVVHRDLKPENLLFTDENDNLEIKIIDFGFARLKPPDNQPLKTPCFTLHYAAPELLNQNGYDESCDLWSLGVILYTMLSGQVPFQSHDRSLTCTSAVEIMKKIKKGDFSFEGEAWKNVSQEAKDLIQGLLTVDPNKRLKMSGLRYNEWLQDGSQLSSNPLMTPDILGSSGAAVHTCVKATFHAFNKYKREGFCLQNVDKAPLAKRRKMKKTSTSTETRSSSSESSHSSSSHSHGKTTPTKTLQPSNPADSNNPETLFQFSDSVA
Sequence of Cyclin-dependent kinase 2 homolog (Plasmodium falciparum (isolate K1 / Thailand)) (Q07785 whole entry): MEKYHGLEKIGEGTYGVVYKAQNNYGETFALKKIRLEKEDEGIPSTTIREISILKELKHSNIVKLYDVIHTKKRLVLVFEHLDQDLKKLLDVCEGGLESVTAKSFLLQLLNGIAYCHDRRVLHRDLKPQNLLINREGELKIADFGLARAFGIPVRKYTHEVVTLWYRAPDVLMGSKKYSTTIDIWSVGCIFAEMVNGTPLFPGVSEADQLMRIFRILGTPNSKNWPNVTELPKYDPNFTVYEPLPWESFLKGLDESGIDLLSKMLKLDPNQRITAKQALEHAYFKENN
Sequence of Focal adhesion kinase 1 (Homo sapiens) (Q05397 2-1052 limits assumed): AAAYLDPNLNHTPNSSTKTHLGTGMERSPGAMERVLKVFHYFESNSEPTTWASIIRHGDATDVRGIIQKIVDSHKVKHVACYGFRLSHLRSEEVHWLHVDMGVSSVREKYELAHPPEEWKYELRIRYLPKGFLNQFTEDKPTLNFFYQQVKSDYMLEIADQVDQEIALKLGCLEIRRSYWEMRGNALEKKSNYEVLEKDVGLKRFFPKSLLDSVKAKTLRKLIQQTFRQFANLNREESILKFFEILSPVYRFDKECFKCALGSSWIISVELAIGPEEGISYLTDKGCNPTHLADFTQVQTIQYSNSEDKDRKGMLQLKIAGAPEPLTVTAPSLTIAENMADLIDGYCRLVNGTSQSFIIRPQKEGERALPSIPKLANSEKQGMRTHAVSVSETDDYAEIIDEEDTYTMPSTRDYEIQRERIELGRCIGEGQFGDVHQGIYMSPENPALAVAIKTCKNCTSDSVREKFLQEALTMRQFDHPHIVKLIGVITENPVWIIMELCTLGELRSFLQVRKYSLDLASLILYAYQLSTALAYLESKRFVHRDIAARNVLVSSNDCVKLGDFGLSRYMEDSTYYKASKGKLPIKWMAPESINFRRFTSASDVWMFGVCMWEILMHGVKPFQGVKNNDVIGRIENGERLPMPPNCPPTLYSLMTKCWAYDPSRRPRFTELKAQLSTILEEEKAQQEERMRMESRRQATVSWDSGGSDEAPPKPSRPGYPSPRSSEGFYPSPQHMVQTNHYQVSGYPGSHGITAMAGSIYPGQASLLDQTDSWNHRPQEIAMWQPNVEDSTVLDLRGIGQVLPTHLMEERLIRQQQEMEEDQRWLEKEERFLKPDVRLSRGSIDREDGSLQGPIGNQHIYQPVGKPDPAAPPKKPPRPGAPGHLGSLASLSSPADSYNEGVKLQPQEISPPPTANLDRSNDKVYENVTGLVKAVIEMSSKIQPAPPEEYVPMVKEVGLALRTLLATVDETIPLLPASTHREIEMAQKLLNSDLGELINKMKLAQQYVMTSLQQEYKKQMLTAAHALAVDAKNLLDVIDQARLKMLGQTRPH
Sequence of Ephrin type-A receptor 5 (Homo sapiens) (P54756 whole entry): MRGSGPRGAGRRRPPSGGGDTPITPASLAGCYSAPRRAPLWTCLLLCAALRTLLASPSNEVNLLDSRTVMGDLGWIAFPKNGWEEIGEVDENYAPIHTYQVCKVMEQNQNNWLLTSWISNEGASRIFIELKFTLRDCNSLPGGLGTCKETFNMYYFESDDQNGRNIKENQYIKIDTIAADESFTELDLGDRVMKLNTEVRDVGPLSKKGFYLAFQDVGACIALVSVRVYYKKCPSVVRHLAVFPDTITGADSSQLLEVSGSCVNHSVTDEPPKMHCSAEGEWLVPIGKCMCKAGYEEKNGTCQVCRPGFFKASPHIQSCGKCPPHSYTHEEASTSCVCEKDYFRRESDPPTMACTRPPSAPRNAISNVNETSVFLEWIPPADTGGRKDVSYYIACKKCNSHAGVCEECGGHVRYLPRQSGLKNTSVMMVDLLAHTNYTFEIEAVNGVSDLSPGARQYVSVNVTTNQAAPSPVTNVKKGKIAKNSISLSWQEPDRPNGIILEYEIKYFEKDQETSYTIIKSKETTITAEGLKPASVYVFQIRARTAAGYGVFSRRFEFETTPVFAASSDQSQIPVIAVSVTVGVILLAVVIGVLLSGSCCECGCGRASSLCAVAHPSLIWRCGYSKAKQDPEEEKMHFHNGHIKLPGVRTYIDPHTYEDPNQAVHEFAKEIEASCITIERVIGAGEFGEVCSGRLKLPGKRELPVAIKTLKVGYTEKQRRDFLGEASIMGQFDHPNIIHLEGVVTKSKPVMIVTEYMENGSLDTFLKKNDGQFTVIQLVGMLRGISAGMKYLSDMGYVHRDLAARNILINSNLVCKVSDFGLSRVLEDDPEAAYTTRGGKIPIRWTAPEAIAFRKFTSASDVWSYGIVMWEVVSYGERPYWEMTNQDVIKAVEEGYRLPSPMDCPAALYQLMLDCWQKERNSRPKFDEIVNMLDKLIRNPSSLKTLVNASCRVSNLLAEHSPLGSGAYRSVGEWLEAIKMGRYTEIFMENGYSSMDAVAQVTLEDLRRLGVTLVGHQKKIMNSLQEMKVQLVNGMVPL

Work on `CN1C(=O)c2sccc2N(C)c2nc(Nc3ccc(S(N)(=O)=O)cc3)ncc21` yielded an Activity [1] of 100%, an IC50 [2] of 41.5 nM and an Activity [3] of 51%. It also gave an Activity [4] of 60%, an Activity [5] of 8% and an Activity [6] of 100%. It also gave an Activity [7] of 92%, an Activity [8] of 71% and an Activity [9] of 94%. The Activity [10] was 91%, the IC50 [11] was 753 nM and the Activity [12] was 100%. For the same molecule, the Activity [13] was 96%, the Activity [14] was 93% and the Activity [15] was 80%. The bioavailability [16] was 39.5%, the inhibition [17] was “Active” and the Activity [18] was 92%. For the same molecule, the inhibition [19] was “Active”, the Activity [20] was 48% and the Activity [21] was 97%. For the same molecule, the Activity [22] was 81%, the Activity [23] was 100% and the Activity [24] was 89%. For the same molecule, the Activity [25] was 100%, the Activity [26] was 62% and the Activity [27] was 81%. It also gave an Activity [28] of 92%.
